This is an account of results in ChEMBL document CHEMBL1143854 (Antimicrob Agents Chemother, 2007).

The term IC50 denotes the concentration at which inhibition is half-maximal.

Assay type in all cases: functional, organism-based
Test [1] deals with Plasmodium falciparum. In words: Antimalarial activity against chloroquine-resistant Plasmodium falciparum RSA11.
In test [2] the test system is Plasmodium falciparum. In words: Antimalarial activity against chloroquine-resistant Plasmodium falciparum K1.
In test [3] the test system is Plasmodium falciparum. Put plainly: Reduction of [3H]dihydroartemisinin uptake in chloroquine-resistant Plasmodium falciparum RSA11 infected erythrocytes after 90 min. Put shortly: (§1)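 [3H]dihydroartemisinin (1.4 Ci/mmol) uptake into trophozoite-infected erythrocytes (5% parasitemia, 1.5% hematocrit), with unlabeled antimalarial added at the start, 90 min at 37°C. Cells spun through silicone oil, radioactivity counted by liquid scintillation. Uptake given as percent of untreated infected-cell control after subtracting uptake in uninfected erythrocytes. At least two experiments, each in triplicate.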

In test [4] the test system is Plasmodium falciparum. Put plainly: Reduction of [3H]dihydroartemisinin uptake in chloroquine-sensitive Plasmodium falciparum FC27 infected erythrocytes after 90 min. In outline:
(§2)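 Trophozoite-stage parasitized erythrocytes (5% parasitemia, 1.5% hematocrit) added to microtubes holding unlabeled antimalarial plus radiolabeled drug ([3H]DHA 1.4 Ci/mmol or [3H]CQ 50.4 Ci/mmol); 37°C, 90 min. Cells spun through silicon oil, radioactivity by liquid scintillation. Uptake as percent of control parasitized erythrocytes after subtracting uninfected-erythrocyte uptake; at least two experiments, each in triplicate.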

The subject of test [5] is Plasmodium falciparum. In words: Antimalarial activity against chloroquine-sensitive Plasmodium falciparum T996.
Test [6] deals with Plasmodium falciparum. In words: Antimalarial activity against chloroquine-sensitive Plasmodium falciparum 106/1.
Test [7] concerns Plasmodium falciparum. Put plainly: Reduction of [3H]dihydroartemisinin uptake in chloroquine-sensitive Plasmodium falciparum 3D7 infected erythrocytes after 90 min. Put shortly: as §2
Test [8] deals with Plasmodium falciparum. In words: Antimalarial activity against chloroquine-sensitive Plasmodium falciparum FC27.
The subject of test [9] is Plasmodium falciparum. Put plainly: Reduction of [3H]dihydroartemisinin uptake in chloroquine-resistant Plasmodium falciparum K1 infected erythrocytes after 90 min. Put shortly: as §1
Test [10] deals with Plasmodium falciparum. In words: Antimalarial activity against chloroquine-sensitive Plasmodium falciparum 3D7.
Test [11] has as its system Plasmodium falciparum. Put plainly: Antimalarial activity against chloroquine-resistant Plasmodium falciparum 7G8-mdr7G8.
Test [12] relates to Plasmodium falciparum. In words: Antimalarial activity against chloroquine-resistant Plasmodium falciparum 34-1/E.
The subject of test [13] is Plasmodium falciparum. In words: Reduction of [3H]chloroquine uptake in chloroquine-sensitive Plasmodium falciparum FC27 infected erythrocytes after 90 min. Put shortly:
as §2

Test [14] has as its system Plasmodium falciparum. Put plainly: Reduction of [3H]chloroquine uptake in chloroquine-resistant Plasmodium falciparum RSA11 infected erythrocytes after 90 min. In outline: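 [3H]chloroquine (50.4 Ci/mmol) uptake into trophozoite-infected erythrocytes (5% parasitemia, 1.5% hematocrit), with unlabeled antimalarial added at the start, 90 min at 37°C. Cells spun through silicone oil, radioactivity counted by liquid scintillation. Uptake given as percent of untreated infected-cell control after subtracting uptake in uninfected erythrocytes. At least two experiments, each in triplicate.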

In test [15] the test system is Plasmodium falciparum. In words: Reduction of [3H]chloroquine uptake in chloroquine-sensitive Plasmodium falciparum 3D7 infected erythrocytes after 90 min. In outline: as §2

Active and inactive are the calls of the source. The calls are words filed in the database; no cut-off is given here.

Turning to `CCN(CC)Cc1cc(Nc2ccnc3cc(Cl)ccc23)ccc1O`, the IC50 in the test with Plasmodium falciparum [1] amounted to 26.7 nM; in the test with Plasmodium falciparum [2] it was 22.4 nM; with Plasmodium falciparum [5] it was 14.8 nM; in the test on Plasmodium falciparum [6], 17.5 nM; in the test with Plasmodium falciparum [8], 6.68 nM; in the test on Plasmodium falciparum [10], 18.4 nM. Besides, the IC50 in the test on Plasmodium falciparum [11] was 32.7 nM; in the test with Plasmodium falciparum [12], 17.2 nM. Further, the outcome with Plasmodium falciparum [3], with Plasmodium falciparum [4], with Plasmodium falciparum [7] and with Plasmodium falciparum [9] was Active.
With `CO[C@H]1O[C@@H]2O[C@@]3(C)CC[C@H]4[C@H](C)CC[C@@H]([C@H]1C)[C@@]24OO3`, the outcome with Plasmodium falciparum [3], in the test with Plasmodium falciparum [4], in the test on Plasmodium falciparum [13], with Plasmodium falciparum [14], in the test on Plasmodium falciparum [14] (K1) and in the test on Plasmodium falciparum [7] was Active. Further, the outcome with Plasmodium falciparum [9] and in the test on Plasmodium falciparum [15] was Active.
As to `Clc1ccc2c(N3CCN(CCCN4CCN(c5ccnc6cc(Cl)ccc56)CC4)CC3)ccnc2c1` [PIPERAQUINE], the outcome in the test on Plasmodium falciparum [3], with Plasmodium falciparum [4], with Plasmodium falciparum [13], in the test on Plasmodium falciparum [14], in the test on Plasmodium falciparum [14] (K1) and in the test with Plasmodium falciparum [7] was Active. Besides, the outcome with Plasmodium falciparum [9] and in the test on Plasmodium falciparum [15] was Active. The IC50 was 19.9 nM in the test on Plasmodium falciparum [5]; 22.2 nM in the test on Plasmodium falciparum [6]; 29.6 nM with Plasmodium falciparum [8]; 36.9 nM with Plasmodium falciparum [10]; 16.4 nM with Plasmodium falciparum [12].
As to `OC(c1cc(C(F)(F)F)nc2c(C(F)(F)F)cccc12)C1CCCCN1` (configuration not stated), the outcome in the test with Plasmodium falciparum [3], in the test on Plasmodium falciparum [4], in the test on Plasmodium falciparum [13], in the test with Plasmodium falciparum [14], in the test with Plasmodium falciparum [14] (K1) and with Plasmodium falciparum [7] was Active. The result in the test on Plasmodium falciparum [9] and in the test with Plasmodium falciparum [15] was Active.
Regarding `CCN(CC)CCCC(C)Nc1ccnc2cc(Cl)ccc12` (configuration not stated), the result with Plasmodium falciparum [3], in the test with Plasmodium falciparum [4], in the test on Plasmodium falciparum [13], in the test on Plasmodium falciparum [14], with Plasmodium falciparum [14] (K1) and in the test on Plasmodium falciparum [7] was Active. Moreover, the result in the test with Plasmodium falciparum [9] and in the test with Plasmodium falciparum [15] was Active.
Turning to `C[C@H]1[C@@H](O)O[C@@H]2O[C@@]3(C)CC[C@H]4[C@H](C)CC[C@@H]1[C@@]24OO3`, the result with Plasmodium falciparum [3], with Plasmodium falciparum [4], in the test with Plasmodium falciparum [13], in the test on Plasmodium falciparum [14], in the test on Plasmodium falciparum [14] (K1) and in the test on Plasmodium falciparum [7] was Active. Moreover, the result in the test with Plasmodium falciparum [9] and with Plasmodium falciparum [15] was Active.
